From paper PMC6408977 (Journal of controlled release : official journal of the …, 2019)
Non-standard residues stand in square brackets, D forms with d. Residues, ends and D or L forms follow the SMILES beside them. Tyr(3-I) = N[C@@H](Cc1ccc(O)c(I)c1)C(=O)O

Legend:
[1] = Tissue biodistribution measurements; parameters: species or system Balb/c mice; conditions: mouse, in vivo, iv
In short: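 Female Balb/c mice, 8–12 weeks old, from an in-house colony (n = 3). Tissue radioactivity was measured at 1 h and 4 h post-injection, alongside whole-body SPECT/CT imaging at the same times.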

albumin = conditions: read-out: Albumin dissociation constant; cited from earlier work
[2] = target: human serum albumin (Homo sapiens) (UniProt P02768); conditions: cited from earlier work

CC(C)C[C@H](NC(=O)CNC(=O)[C@H](C)NC(=O)[C@H](Cc1ccc(O)c(I)c1)NC(=O)CN)C(=O)N[C@@H](C)C(=O)NCC(=O)N[C@@H](CC(C)C)C(=O)N[C@@H](CC(C)C)C(=O)NCC(=O)N[C@@H](CC(C)C)C(=O)N[C@@H](CCC(=O)O)C(=O)NCC(=O)N[C@@H](CC(C)C)C(=O)N[C@@H](CC(C)C)C(=O)NCC(=O)N[C@@H](CC(C)C)C(=O)N1CCC[C@H]1C(=O)N[C@@H](CC(C)C)C(=O)NCC(=O)N[C@@H](CC(C)C)C(=O)N[C@@H](CC(C)C)C(=O)N[C@@H](CCC(=O)O)C(=O)NCC(=O)N[C@@H](CC(C)C)C(=O)N[C@@H](Cc1c[nH]c2ccccc12)C(=O)N[C@@H](CC(C)C)C(=O)NCC(=O)N[C@@H](CC(C)C)C(=O)N[C@@H](CCC(=O)O)C(=O)N[C@@H](CC(C)C)C(=O)N[C@@H](CCC(=O)O)C(=O)NCC(=O)N[C@@H](CC(N)=O)C(=O)O [^125I-ATRAM] (H-G[Tyr(3-I)]AGLAGLLGLEGLLGLPLGLLEGLWLGLELEGN-OH; N-terminus and C-terminus assumed)
tissue uptake at 1 h [1]: 18 %ID/g
tissue uptake at 4 h [1]: 10 %ID/g

CC1(C)S[C@@H]2[C@H](NC(=O)Cc3ccccc3)C(=O)N2[C@H]1C(=O)O [penicillin G]
Kd (albumin): 833 µM

insulin detemir (from UniProt P01308)
Kd [2]: 4.16 µM
